Test results from ChEMBL document CHEMBL5357067, “Selective (α)-l-Rhamnosylation and Neuroprotective Activity Exploration of Cardiotonic Steroids” (ACS Med Chem Lett, 2024).
Activity calls are given as the source filed them. The calls are words filed in the database; no cut-off is given here.

Experiments:
Type in all cases: functional, cell-based
Glial cell [1] = assay: Antiinflammatory activity in C57BL/6J mouse primary glial cells assessed as effect on IKBKE mRNA level at 200 nM incubated for 24 hrs by qPCR analysis
Glial cell [2] = assay: Antiinflammatory activity in C57BL/6J mouse primary glial cells assessed as effect on TNF-alpha mRNA level at 200 nM incubated for 24 hrs by qPCR analysis
Glial cell [3] = assay: Antiinflammatory activity in C57BL/6J mouse primary glial cells assessed as effect on IL-1 mRNA level at 200 nM incubated for 24 hrs by qPCR analysis
Glial cell [4] = assay: Antiinflammatory activity in C57BL/6J mouse primary glial cells assessed as effect on IL-6 mRNA level at 200 nM incubated for 24 hrs by qPCR analysis
Glial cell [5] = assay: Antiinflammatory activity in C57BL/6J mouse primary glial cells assessed as decrease in LPS-induced IL-6 mRNA level at 200 nM preincubated for 24 hrs followed by LPS stimulation by qPCR analysis
In short: (§1)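 Primary glia from whole brains of 1–2-day-old neonatal C57BL/6J mice (meninges removed, collected in Ca/Mg-free HBSS, oligodendrocytes and neurons separated off). Cells were given 200 nM steroid and stimulated with LPS 250 ng/mL. DMSO served as negative control. Gene expression was measured by qPCR. Data are mean ± SEM, analysed by two-way ANOVA with Newman-Keuls post hoc test.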

Glial cell [6] = assay: Antiinflammatory activity in C57BL/6J mouse primary glial cells assessed as decrease in LPS-induced IL-1 mRNA level at 200 nM preincubated for 24 hrs followed by LPS stimulation by qPCR analysis; in short: as §1
Glial cell [7] = assay: Antiinflammatory activity in C57BL/6J mouse primary glial cells assessed as decrease in LPS-induced TNF-alpha mRNA level at 200 nM preincubated for 24 hrs followed by LPS stimulation by qPCR analysis; in short: as §1
Glial cell [8] = assay: Antiinflammatory activity in C57BL/6J mouse primary glial cells assessed as decrease in LPS-induced IKBKE mRNA level at 200 nM preincubated for 24 hrs followed by LPS stimulation by qPCR analysis; in short: as §1

Row | SMILES | Activity (Glial cell [1]) | Activity (Glial cell [2]) | Activity (Glial cell [3]) | Activity (Glial cell [4]) | Activity (Glial cell [5]) | Activity (Glial cell [6]) | Activity (Glial cell [7]) | Activity (Glial cell [8])
1 | C[C@H]1O[C@@H](O[C@H]2[C@@H](O)C[C@H](O[C@H]3[C@@H](O)C[C@H](O[C@H]4CC[C@@]5(C)[C@H](CC[C@@H]6[C@@H]5C[C@@H](O)[C@]5(C)[C@@H](C7=CC(=O)OC7)CC[C@]65O)C4)O[C@@H]3C)O[C@@H]2C)C[C@H](O)[C@@H]1O | inactive | inactive | inactive | inactive | – | – | – | –
2 | C[C@@H]1O[C@@H](O[C@H]2C[C@@H](O)[C@]3(CO)[C@H]4[C@H](O)C[C@]5(C)[C@@H](C6=CC(=O)OC6)CC[C@]5(O)[C@@H]4CC[C@]3(O)C2)[C@H](O)[C@H](O)[C@H]1O | inactive | inactive | inactive | inactive | Active | Active | Active | Active
3 | C[C@@H]1O[C@@H](O[C@H]2CC[C@]3(CO)[C@H]4CC[C@]5(C)[C@@H](C6=CC(=O)OC6)CC[C@]5(O)[C@@H]4CC[C@]3(O)C2)[C@H](O)[C@H](O)[C@H]1O | inactive | inactive | inactive | inactive | Active | Active | Active | Active
4 | C[C@@H]1O[C@@H](OC[C@@]23[C@@H]4[C@H]5CC[C@]2(O)C[C@@H](O)C[C@@H]3O[C@@H]4C[C@]2(C)[C@@H](C3=CC(=O)OC3)CC[C@]52O)[C@H](O)[C@H](O)[C@H]1O | inactive | inactive | inactive | inactive | inactive | – | Active | Active
5 | C[C@]12C[C@H]3O[C@H]4C[C@H](O)C[C@@]5(O)CC[C@H]([C@H]3[C@@]45CO)[C@@]1(O)CC[C@@H]2C1=CC(=O)OC1 | inactive | inactive | inactive | inactive | inactive | inactive | inactive | inactive
6 | C[C@@H]1O[C@@H](O[C@H]2C[C@@H]3O[C@@H]4C[C@]5(C)[C@@H](C6=CC(=O)OC6)CC[C@]5(O)[C@@H]5CC[C@](O)(C2)[C@@]3(CO)[C@H]54)[C@H](O)[C@H](O)[C@H]1O | inactive | inactive | inactive | inactive | Active | Active | Active | Active
